Source: ChEMBL document CHEMBL1629439, “High-throughput identification of antibacterials against methicillin-resistant Staphylococcus aureus (MRSA) and the transglycosylase” (Bioorg Med Chem, 2010)
Converted amounts (≈) assume the structure as drawn. The source made the active and inactive calls. No cut-off for these calls is given here.

How the values were obtained:
Staphylococcus aureus [1] = experiment: Antimicrobial activity against oxacillin- and methicillin-resistant Staphylococcus aureus isolate Sa-OXA-R2 after 18 to 24 hrs by alamar blue assay; type: functional
In short: (§1)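 Broth microdilution per NCCLS standard, Mueller-Hinton broth, 8-point twofold dilutions; exponentially growing cells at 5 10^5 cells/ml with compound, 18–24 h at 37 C; 20% Alamar blue added, fluorescence read; MIC90 taken as lowest concentration preventing at least 90% growth.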

Bacillus subtilis = experiment: Antimicrobial activity against Bacillus subtilis ATCC 23857 after 18 to 24 hrs by alamar blue assay; type: functional
In short: (§2)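 Broth microdilution per NCCLS in Mueller-Hinton broth, 8-point twofold dilutions, 384-well format. Exponential-phase cells at 5 × 10^5 cells/ml incubated with compound 18–24 h at 37 °C, then 20% Alamar blue added and fluorescence read. MIC90 taken as the lowest concentration preventing at least 90% bacterial growth.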

Escherichia coli [2] = experiment: Antimicrobial activity against Escherichia coli ATCC […] after 18 to 24 hrs by alamar blue assay; type: functional; conditions: Escherichia coli; in short: as §2
Pseudomonas aeruginosa = experiment: Antimicrobial activity against Pseudomonas aeruginosa ATCC 25619 after 18 to 24 hrs by alamar blue assay; type: functional; conditions: Pseudomonas aeruginosa, ATCC 25619; read-out: MIC; in short: as §2
Acinetobacter baumannii = experiment: Antimicrobial activity against Acinetobacter baumannii ATCC 49139 after 18 to 24 hrs by alamar blue assay; type: functional; conditions: Acinetobacter baumannii, ATCC 49139; read-out: MIC; in short: as §2
[3] = tested on: Stenotrophomonas maltophilia; experiment: Antimicrobial activity against Stenotrophomonas maltophilia ATCC 13637 after 18 to 24 hrs by alamar blue assay; type: functional; conditions: Stenotrophomonas maltophilia, ATCC 13637; read-out: MIC; in short: as §2
Serratia marcescens = experiment: Antimicrobial activity against Serratia marcescens ATCC 14756 after 18 to 24 hrs by alamar blue assay; type: functional; conditions: Serratia marcescens, ATCC 14756; read-out: MIC; in short: as §2
[4] = tested on: Mycolicibacterium smegmatis; experiment: Antimicrobial activity against Mycobacterium smegmatis BCRC 11565 after 18 to 24 hrs by alamar blue assay; type: functional; conditions: Mycolicibacterium smegmatis, BCRC 11565; in short: as §2
[5] = Inhibition of transglycosylase assessed as inhibition of NBD- labelled lipid II polymerization
In short: (§3)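 100 µM NBD-labelled lipid II incubated 30 min with full-length PBP (EC, SA or Mtb) and 10 ng/µl N-acetylmuramidase in 50 mM Tris-HCl pH 8.0, 10 mM MgCl2, 0.1% Triton X-100, 10% DMSO, 15% MeOH. Supernatant run on anion-exchange HPLC with 20 mM–0.5 M ammonium acetate gradient. Inhibition calculated from substrate peak-area percentage. IC50 determined. S. aureus strains share one SA enzyme.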

Staphylococcus aureus [6] = experiment: Antimicrobial activity against methicillin-resistant Staphylococcus aureus isolate NTUH4722 after 18 to 24 hrs by alamar blue assay; type: functional; in short: as §1
[7] = Inhibition of transglycosylase in Escherichia coli ATCC […] assessed as inhibition of NBD- labelled lipid II polymerization; in short: as §3
[8] = Inhibition of transglycosylase in Staphylococcus aureus ATCC 29213 assessed as inhibition of NBD- labelled lipid II polymerization; in short: as §3
[9] = Inhibition of transglycosylase in Staphylococcus aureus ATCC 33592 assessed as inhibition of NBD- labelled lipid II polymerization; in short: as §3
[10] = Inhibition of transglycosylase in Staphylococcus aureus isolate NTUH4722 assessed as inhibition of NBD- labelled lipid II polymerization; in short: as §3
[11] = Inhibition of transglycosylase in Staphylococcus aureus isolate Sa-OXA-R2 assessed as inhibition of NBD- labelled lipid II polymerization; in short: as §3
Staphylococcus aureus [12] = experiment: Antimicrobial activity against methicillin-resistant Staphylococcus aureus ATCC 33592 after 18 to 24 hrs by alamar blue assay; type: functional; conditions: Staphylococcus aureus, ATCC 33592; in short: as §1
Escherichia coli [13] = experiment: Displacement of fluorescein-labeled moenomycin from transglycosylase in Escherichia coli ATCC […] assessed as inhibition of lipid II polymerization at 100 uM after 30 mins by fluorescence anisotropy binding assay
Staphylococcus aureus [14] = experiment: Antimicrobial activity against wild-type Staphylococcus aureus ATCC 29213 after 18 to 24 hrs by alamar blue assay; conditions: Staphylococcus aureus, ATCC 29213
[15] = Displacement of fluorescein-labeled moenomycin from transglycosylase in Escherichia coli ATCC […] assessed as inhibition of lipid II polymerization after 30 mins by fluorescence anisotropy binding assay; parameters: species or system Staphylococcus aureus
In short: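 Full-length bifunctional PBP (TGase) at 10 µg/ml mixed with 100 nM fluorescent moenomycin in 10 mM Tris, 100 mM NaCl, pH 8.0, in 1536-well plates. 1 µl of 1 mM compound stock added. 10 µM moenomycin and 2.5% DMSO served as positive and negative controls. After 30 min, drop in fluorescence anisotropy read. Ki derived from Kd and IC50. Same SA enzyme serves all S. aureus strains.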

[16] = Displacement of fluorescein-labeled moenomycin from Mycobacterium tuberculosis transglycosylase assessed as inhibition of lipid II polymerization after 30 mins by fluorescence anisotropy binding assay
In short: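 Full-length bifunctional PBP (10 µg/ml) with 100 nM fluorescein-labelled moenomycin in 10 mM Tris, 100 mM NaCl, pH 8.0; compound added from 1 mM stocks; 30 min incubation, anisotropy decrease read; 10 µM moenomycin and 2.5% DMSO controls. For dose series, Ki derived from probe Kd and IC50.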

[17] = Inhibition of Mycobacterium tuberculosis transglycosylase assessed as inhibition of NBD- labelled lipid II polymerization
In short: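 Full-length PBP incubated 30 min with 100 µM NBD-labelled lipid II, 10 ng/µl N-acetylmuramidase in 50 mM Tris-HCl pH 8.0, 10 mM MgCl2, 0.1% Triton X-100, 10% DMSO, 15% MeOH; supernatant on anion-exchange HPLC, ammonium acetate gradient (20 mM–0.5 M); inhibition from substrate peak area percentage.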

Cc1ccc(C(C)C)c(Oc2cc(Cl)ccc2NC(=O)c2cc(Br)cc(Br)c2O)c1
MIC90 (Staphylococcus aureus [1]): 0.45 µM (≈ 0.249 µg/mL) | MIC (Bacillus subtilis): < 0.03 µg/mL | MIC90 (Escherichia coli [2]): > 512 µM | MIC (Pseudomonas aeruginosa): 16 µg/mL (≈ 28.9 µM) | MIC (Acinetobacter baumannii): 16 µg/mL (≈ 28.9 µM) | MIC [3]: 16 µg/mL (≈ 28.9 µM) | MIC (Serratia marcescens): 16 µg/mL (≈ 28.9 µM) | MIC90 [4]: 3.6 µM (≈ 1.99 µg/mL) | IC90 [5]: < 25 µM | MIC90 (Staphylococcus aureus [6]): 1.8 µM (≈ 0.997 µg/mL) | IC50 [7]: 2.7 µM | IC50 [8]: 19.6 µM | IC50 [9]: 19.6 µM | IC50 [10]: 19.6 µM | IC50 [11]: 19.6 µM | MIC90 (Staphylococcus aureus [12]): 1.8 µM (≈ 0.997 µg/mL) | Activity (Escherichia coli [13]): inactive | MIC90 (Staphylococcus aureus [14]): 1.8 µM (≈ 0.997 µg/mL)

C=C(C/C=C(\C)CCC=C(C)C)CCC(C)(C)/C=C/CC/C(C)=C/CO[C@@H](COP(=O)(O)O[C@H]1O[C@H](C(N)=O)[C@@](C)(O)[C@H](OC(N)=O)[C@H]1O[C@@H]1O[C@H](CO[C@@H]2O[C@H](CO)[C@@H](O)[C@H](O)[C@H]2O)[C@@H](O[C@@H]2O[C@H](C)[C@@H](O[C@@H]3O[C@H](C(=O)NC4=C(O)CCC4=O)[C@H](O)[C@H](O)[C@H]3O)[C@H](O)[C@H]2NC(C)=O)[C@H](O)[C@H]1NC(C)=O)C(=O)O [MOENOMYCIN A]
MIC90 (Staphylococcus aureus [1]): 33 µM (≈ 52.2 µg/mL) | MIC90 (Escherichia coli [2]): 160 µM (≈ 253 µg/mL) | MIC90 [4]: 2.5 µM (≈ 3.96 µg/mL) | Ki [15]: 1.1 µM | Ki [16]: 9.8 µM | MIC90 (Staphylococcus aureus [6]): 33 µM (≈ 52.2 µg/mL) | IC50 [7]: 0.028 µM | IC50 [8]: 0.034 µM | IC50 [9]: 0.034 µM | IC50 [10]: 0.034 µM | IC50 [11]: 0.034 µM | IC50 [17]: 0.05 µM | MIC90 (Staphylococcus aureus [12]): 11 µM (≈ 17.4 µg/mL) | MIC90 (Staphylococcus aureus [14]): 3 µM (≈ 4.75 µg/mL)
